Test results published in ChEMBL document CHEMBL2086252, “Syntheses and evaluation of anticonvulsant activity of novel branched alkyl carbamates” (J Med Chem, 2012).
The source made the active and inactive calls. The calls are words filed in the database; no cut-off is given here.

Key:
[1] = test system: Rattus norvegicus; assay: Protective index, ratio of TD50 for ip dosed Sprague-Dawley albino rat by rotarod test to ED50 for ip dosed Sprague-Dawley albino rat by subcutaneous metrazol seizures test; assay type: functional
Method in brief: (§1)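 Protective index calculated as TD50/ED50, with TD50 and ED50 taken from the same species and dosing route.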

[2] = Neurotoxicity in po dosed Sprague-Dawley albino rat assessed as minimal motor impairment by rotarod test; assay type: toxicity, organism-based; conditions: in vivo
Method in brief: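 Rats dosed orally; 4 rats per time point after dosing. Neurotoxicity was scored as motor impairment or sedation and reported as number of animals affected over number tested.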

[3] = test system: Mus musculus; assay: Anticonvulsant activity in albino CF1 mouse assessed as protection against subcutaneous metrazol-induced seizures at 30 mg/kg, ip after 0.5 hrs; assay type: functional, organism-based; parameters: dose 30 mg/kg
Method in brief: (§2)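 Mice dosed ip at 30, 100 or 300 mg/kg, then tested 0.5 h and 4 h after administration in the MES or scMet test. Protection was recorded as animals protected over animals tested. Neurotoxicity was recorded as motor impairment or sedation, as animals affected over animals tested.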

[4] = test system: Mus musculus; assay: Anticonvulsant activity in albino CF1 mouse assessed as protection against subcutaneous metrazol-induced seizures at 100 mg/kg, ip after 0.5 hrs; assay type: functional, organism-based; parameters: dose 100 mg/kg; method in brief: as §2
[5] = test system: Mus musculus; assay: Anticonvulsant activity in albino CF1 mouse assessed as protection against subcutaneous metrazol-induced seizures at 30 mg/kg, ip after 4 hrs; assay type: functional, organism-based; parameters: dose 30 mg/kg; method in brief: as §2
[6] = test system: Mus musculus; assay: Anticonvulsant activity in albino CF1 mouse assessed as protection against subcutaneous metrazol-induced seizures at 100 mg/kg, ip after 4 hrs; assay type: functional, organism-based; parameters: dose 100 mg/kg; method in brief: as §2
[7] = test system: Mus musculus; assay: Anticonvulsant activity in albino CF1 mouse assessed as protection against maximal electroshock-induced seizures at 30 mg/kg, ip after 0.5 hrs; assay type: functional, organism-based; parameters: dose 30 mg/kg; method in brief: as §2
[8] = test system: Mus musculus; assay: Anticonvulsant activity in albino CF1 mouse assessed as protection against maximal electroshock-induced seizures at 100 mg/kg, ip after 0.5 hrs; assay type: functional, organism-based; parameters: dose 100 mg/kg; method in brief: as §2
[9] = test system: Mus musculus; assay: Anticonvulsant activity in albino CF1 mouse assessed as protection against maximal electroshock-induced seizures at 30 mg/kg, ip after 4 hrs; assay type: functional, organism-based; parameters: dose 30 mg/kg; method in brief: as §2
[10] = test system: Mus musculus; assay: Anticonvulsant activity in albino CF1 mouse assessed as protection against maximal electroshock-induced seizures at 100 mg/kg, ip after 4 hrs; assay type: functional, organism-based; parameters: dose 100 mg/kg; method in brief: as §2
[11] = test system: Mus musculus; assay: Anticonvulsant activity in albino CF1 mouse assessed as protection against maximal electroshock-induced seizures at 300 mg/kg, ip after 4 hrs; assay type: functional, organism-based; parameters: dose 300 mg/kg; method in brief: as §2
[12] = test system: Mus musculus; assay: Neurotoxicity in albino CF1 mouse assessed as minimal motor impairment at 100 mg/kg, ip after 0.5 hrs by rotarod test; assay type: toxicity, organism-based; parameters: dose 100 mg/kg, route intraperitoneal; conditions: in vivo; method in brief: as §2
[13] = test system: Mus musculus; assay: Neurotoxicity in albino CF1 mouse assessed as minimal motor impairment at 300 mg/kg, ip after 0.5 hrs by rotarod test; assay type: toxicity, organism-based; parameters: dose 300 mg/kg, route intraperitoneal; conditions: in vivo; method in brief: as §2
[14] = test system: Mus musculus; assay: Neurotoxicity in albino CF1 mouse assessed as minimal motor impairment at 100 mg/kg, ip after 4 hrs by rotarod test; assay type: toxicity, organism-based; parameters: dose 100 mg/kg, route intraperitoneal; conditions: in vivo; method in brief: as §2
[15] = test system: Mus musculus; assay: Neurotoxicity in albino CF1 mouse assessed as minimal motor impairment at 300 mg/kg, ip after 4 hrs by rotarod test; assay type: toxicity, organism-based; parameters: dose 300 mg/kg, route intraperitoneal; conditions: in vivo; method in brief: as §2
[16] = test system: Rattus norvegicus; assay: Anticonvulsant activity in Sprague-Dawley albino rat assessed as protection against maximal electroshock-induced seizures at 30 mg/kg, po after 30 mins; assay type: functional, organism-based; parameters: dose 30 mg/kg
Method in brief: (§3)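 Rats dosed orally. Anti-MES protection was scored as animals protected over animals tested at each time after dosing. Neurotoxicity was scored as motor impairment or sedation, as animals affected over animals tested.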

[17] = test system: Rattus norvegicus; assay: Anticonvulsant activity in Sprague-Dawley albino rat assessed as protection against maximal electroshock-induced seizures at 30 mg/kg, po after 1 hr; assay type: functional, organism-based; parameters: dose 30 mg/kg; method in brief: as §3
[18] = test system: Rattus norvegicus; assay: Anticonvulsant activity in Sprague-Dawley albino rat assessed as protection against maximal electroshock-induced seizures at 30 mg/kg, po after 2 hrs; assay type: functional, organism-based; parameters: dose 30 mg/kg; method in brief: as §3
[19] = test system: Rattus norvegicus; assay: Anticonvulsant activity in Sprague-Dawley albino rat assessed as protection against maximal electroshock-induced seizures at 30 mg/kg, po after 4 hrs; assay type: functional, organism-based; parameters: dose 30 mg/kg; method in brief: as §3
[20] = test system: Rattus norvegicus; assay: Neurotoxicity in Sprague-Dawley albino rat assessed as minimal motor impairment at 30 mg/kg, po by rotarod test; assay type: toxicity, organism-based; parameters: dose 30 mg/kg, route oral; conditions: in vivo; method in brief: as §3
[21] = test system: Rattus norvegicus; assay: Anticonvulsant activity in po dosed Sprague-Dawley albino rat assessed as protection against maximal electroshock-induced seizures; assay type: functional
Method in brief: (§4)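 Quantitative testing: rats dosed orally or ip in MES and scMet tests, and mice dosed ip, including the 6 Hz (32 mA) psychomotor seizure test. ED50 and TD50 were reported in mg/kg with ranges in parentheses. Protective index was calculated as TD50/ED50.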

[22] = test system: Mus musculus; assay: Anticonvulsant activity in ip dosed albino CF1 mouse assessed as protection against maximal electroshock-induced seizures; assay type: functional; method in brief: as §4
[23] = test system: Rattus norvegicus; assay: Protective index, ratio of TD50 for po dosed Sprague-Dawley albino rat by rotarod test to ED50 for po dosed Sprague-Dawley albino rat by maximal electroshock seizures test; assay type: functional; method in brief: as §1
[24] = test system: Rattus norvegicus; assay: Protective index, ratio of TD50 for ip dosed Sprague-Dawley albino rat by rotarod test to ED50 for ip dosed Sprague-Dawley albino rat by maximal electroshock seizures test; assay type: functional; method in brief: as §1
[25] = test system: Rattus norvegicus; assay: Anticonvulsant activity in po dosed Sprague-Dawley albino rat assessed as protection against subcutaneous metrazol-induced seizures; assay type: functional; method in brief: as §4
[26] = test system: Mus musculus; assay: Anticonvulsant activity in ip dosed albino CF1 mouse assessed as protection against subcutaneous metrazol-induced seizures; assay type: functional; method in brief: as §4
[27] = Neurotoxicity in ip dosed albino CF1 mouse assessed as minimal motor impairment by rotarod test; assay type: toxicity, organism-based; conditions: in vivo; method in brief: as §4
[28] = test system: Mus musculus; assay: Anticonvulsant activity in ip dosed albino CF-1 mouse assessed as protection against 6 Hz psychomotor seizure; assay type: functional; conditions: albino CF-1, ip; method in brief: as §4
[29] = test system: Rattus norvegicus; assay: Anticonvulsant activity in Sprague-Dawley albino rat assessed as protection against pilocarpine-induced status epilepticus at 65 mg/kg, ip; assay type: functional, organism-based; parameters: dose 65 mg/kg
Method in brief: (§5)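 Pilocarpine status epilepticus model in rats. Number and severity of convulsive seizures were observed behaviourally.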

[30] = test system: Rattus norvegicus; assay: Neurotoxicity in pilocarpine-induced status epilepticus Sprague-Dawley albino rat model assessed as minimal motor impairment at 100 mg/kg, ip after 0.25 hr by rotarod test; assay type: toxicity, organism-based; parameters: dose 100 mg/kg, route intraperitoneal; conditions: in vivo
[31] = test system: Rattus norvegicus; assay: Neurotoxicity in pilocarpine-induced status epilepticus Sprague-Dawley albino rat model assessed as minimal motor impairment at 300 mg/kg, ip after 0.25 hr by rotarod test; assay type: toxicity, organism-based; parameters: dose 300 mg/kg, route intraperitoneal; conditions: in vivo
Method in brief: (§6)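 Rat pilocarpine status epilepticus model: test carbamate given at 0 or 30 min after the first observed Racine stage 3 motor seizure, which marks SE onset. Neurotoxicity was scored within the same model.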

[32] = test system: Rattus norvegicus; assay: Neurotoxicity in pilocarpine-induced status epilepticus Sprague-Dawley albino rat model assessed as minimal motor impairment at 30 mg/kg, ip after 0.25 hr by rotarod test; assay type: toxicity, organism-based; parameters: dose 30 mg/kg, route intraperitoneal; conditions: in vivo; method in brief: as §6
[33] = test system: Rattus norvegicus; assay: Neurotoxicity in pilocarpine-induced status epilepticus Sprague-Dawley albino rat model assessed as minimal motor impairment at 100 mg/kg, ip after 0.5 hrs by rotarod test; assay type: toxicity, organism-based; parameters: dose 100 mg/kg, route intraperitoneal; conditions: in vivo
[34] = test system: Rattus norvegicus; assay: Neurotoxicity in pilocarpine-induced status epilepticus Sprague-Dawley albino rat model assessed as minimal motor impairment at 30 mg/kg, ip after 0.5 hrs by rotarod test; assay type: toxicity, organism-based; parameters: dose 30 mg/kg, route intraperitoneal; conditions: in vivo; method in brief: as §6
[35] = test system: Rattus norvegicus; assay: Neurotoxicity in pilocarpine-induced status epilepticus Sprague-Dawley albino rat model assessed as minimal motor impairment at 30 mg/kg, ip after 4 hrs by rotarod test; assay type: toxicity, organism-based; parameters: dose 30 mg/kg, route intraperitoneal; conditions: in vivo; method in brief: as §6
[36] = test system: Rattus norvegicus; assay: Anticonvulsant activity in ip dosed Sprague-Dawley albino rat assessed as protection against pilocarpine-induced status epilepticus after 0.5 hrs; assay type: functional; method in brief: as §5
[37] = test system: Rattus norvegicus; assay: Anticonvulsant activity in Sprague-Dawley albino rat assessed as protection against pilocarpine-induced status epilepticus at 130 mg/kg, ip administered 0 and 30 mins after status epilepticus onset

CCC(COC(N)=O)C(C)C (racemic)
Ratio TD50/ED50 [1]: 1.3 | TD50 [2]: > 500 mg/kg | Activity [3]: inactive | Activity [4]: inactive | Activity [5]: inactive | Activity [6]: inactive | Activity [7]: inactive | Activity [8]: inactive | Activity [9]: inactive | Activity [10]: inactive | Activity [11]: inactive | Activity [12]: Non-toxic | Activity [13]: Toxic | Activity [14]: Non-toxic | Activity [15]: Non-toxic | Activity [16]: inactive | Activity [17]: inactive | Activity [18]: inactive | Activity [19]: inactive | Activity [20]: Non-toxic | ED50 [21]: 64 mg/kg | ED50 [22]: 103 mg/kg | Ratio TD50/ED50 [23]: 7.8 | Ratio TD50/ED50 [24]: 3.6 | ED50 [25]: 35 mg/kg | ED50 [26]: 120 mg/kg | TD50 [27]: 157 mg/kg | ED50 [28]: 33 mg/kg | Activity [29]: Active | Activity [30]: Toxic | Activity [31]: Toxic | Activity [32]: Non-toxic | Activity [33]: Toxic | Activity [34]: Non-toxic | Activity [35]: Non-toxic | ED50 [36]: 81 mg/kg | ED97 [36]: 114 mg/kg | Activity [37]: Active
